Results on 2 compounds are retold here after ChEMBL document CHEMBL1132974 (J Med Chem, 2000).

Experiment [1] deals with T1, Histamine H1 receptor (Rattus norvegicus, UniProt P31390). Briefly: Relative potency was recorded in relaxed rat aortic rings with intact endothelium, submaximally precontracted with 15.8 nM U-46,619 value. Type of experiment: functional, tissue-based, Aorta. Conditions: read-out: pA2 (converted).
Experiment [2] concerns the target Histamine H1 receptor (Cavia porcellus) (UniProt P31389). Briefly: Intrinsic activity was reported in endothelium-denuded guinea pig(pre contracted with PGF-2 alpha) at a concentration of 10 uM. Format: functional. In outline: (§1)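 Endothelium-denuded guinea-pig aortic rings, set up as in the contraction assay, challenged twice with PGF2α (10 µM). Rings were precontracted with a threshold PGF2α level (usually 0.4–1.5 µM, 10–20% of the 10 µM response).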

Experiment [3] has as its target T2, Histamine H1 receptor (Cavia porcellus, UniProt P31389). Briefly: Relative potency was recorded in endothelium-denuded guinea pig; value ranges from 5.75 to 6.25. The note with it: read-out: pA2 (converted). Format: functional. A digest of the protocol: (§2)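 Guinea-pig thoracic aortic rings (2–4 mm), endothelium rubbed off, isometric (10 mN), modified Krebs-Henseleit (1.80 mM Ca2+), 37 °C. Cimetidine, corticosterone and cocaine (30 µM each), prazosin and yohimbine (0.3 µM each) and propranolol (0.1 µM) were present. […] The pEC50 shift was corrected using untreated control preparations.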

In experiment [4] the target is T2, Histamine H1 receptor. Description: Relative potency was recorded in endothelium-denuded guinea pig(pre contracted with PGF-2 alpha); value ranges from 5.76 to 6.40. Type of experiment: functional. Conditions: read-out: pA2 (converted). In outline:
as §1

Experiment [5] addresses Histamine H1 receptor (Cavia porcellus) (UniProt P31389). The note with it: 10 uM.
In experiment [6] the target is T3, Alpha-1D adrenergic receptor (Rattus norvegicus, UniProt P23944).
T3 sequence (P23944 whole entry): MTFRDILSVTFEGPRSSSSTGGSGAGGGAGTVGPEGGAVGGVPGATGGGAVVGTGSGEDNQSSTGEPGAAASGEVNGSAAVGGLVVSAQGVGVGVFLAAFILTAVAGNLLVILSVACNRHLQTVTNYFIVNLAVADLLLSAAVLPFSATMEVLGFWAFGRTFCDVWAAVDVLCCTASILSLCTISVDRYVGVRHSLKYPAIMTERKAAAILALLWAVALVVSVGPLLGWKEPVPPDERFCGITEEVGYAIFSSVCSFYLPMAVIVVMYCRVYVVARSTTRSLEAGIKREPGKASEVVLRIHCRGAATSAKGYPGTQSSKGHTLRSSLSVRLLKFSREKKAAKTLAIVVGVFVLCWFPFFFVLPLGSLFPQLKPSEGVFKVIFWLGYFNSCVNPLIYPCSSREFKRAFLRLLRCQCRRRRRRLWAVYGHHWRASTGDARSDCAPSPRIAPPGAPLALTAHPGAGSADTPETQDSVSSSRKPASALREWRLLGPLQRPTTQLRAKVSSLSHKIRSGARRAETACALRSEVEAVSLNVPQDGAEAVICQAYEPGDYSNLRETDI
Description: Compound was evaluated for its antagonist affinity towards Alpha-1D adrenergic receptor of rat. Format: functional. Conditions: read-out: pA2 (converted). In outline: (§3)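 Functional antagonism in rat tissues: α1D (thoracic aorta), 5-HT2A (tail artery), 5-HT4 (oesophageal tunica muscularis mucosae). Results are given as apparent pA2 from single-concentration rightward shifts, or pD'2 when only curve depression occurred.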

The target of experiment [7] is Beta-1 adrenergic receptor (Cavia porcellus, UniProt B0FL73). Briefly: Compound was evaluated for its antagonist affinity towards Beta-1 adrenergic receptor of guinea pig. Type of experiment: functional. The note with it: read-out: pA2 (converted). A digest of the protocol: (§4)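 Functional antagonism assays in guinea-pig tissues, each run with 1 µM mepyramine present: M3 (whole ileum), β1 (right atrium), 5-HT1B (iliac artery), 5-HT3 (quiescent ileal longitudinal muscle with myenteric plexus). Results are given as apparent pA2, or pD'2 when only curve depression occurred.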

Experiment [8] has as its target T1, Histamine H1 receptor. Briefly: Effective concentration for agonism activity in relaxed rat aortic rings with intact endothelium, submaximally precontracted with 15.8 nM U-46,619. Format: functional, tissue-based, Aorta.
Experiment [9] concerns the target Histamine H3 receptor (Cavia porcellus, UniProt Q9JI35). Description: Compound was evaluated for its antagonist affinity towards Histamine H3 receptor of guinea pig. Type of experiment: functional. The note with it: read-out: pA2 (converted). In outline: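 Electrically stimulated guinea-pig ileal longitudinal muscle with myenteric plexus, isometric (7.5 mN). Cumulative (R)-α-methylhistamine curves were run with and without test compound (20 min), with 1 µM mepyramine present. Values were apparent pA2, or pD'2 where curves were depressed.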

Experiment [10] addresses T2, Histamine H1 receptor. Description: Compound was evaluated for mepyramine antagonism effects in guinea pig aorta (contraction) at a mepyramine concentration of 100 nM. Type of experiment: functional, tissue-based. Conditions: read-out: pA2 (converted). A digest of the protocol:
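Guinea-pig aortic rings with endothelium damaged, isometric (10 mN), 37 °C Krebs-Henseleit. Agonist curves were run with mepyramine (100 nM, about 60 min) after threshold PGF2α precontraction. Apparent pA2 = −log c + log(r−1).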

In experiment [11] the target is T2, Histamine H1 receptor. Briefly: Antagonism of guinea pig ileum contraction at 100 nM mepyramine. Type of experiment: functional, tissue-based. Conditions: in the assay text read “at 1-30 nM mepyramine” for “at 100 nM mepyramine”; read-out: pA2 (converted). In outline: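 Guinea-pig whole ileal segments (2.0–2.5 cm), isotonic, preload 0.5 g, Tyrode's at 37 °C, 95% O2/5% CO2, with 0.1 µM atropine throughout. […] Apparent pA2 = −log c + log(r−1); full pA2 from Schild plot, slope fixed at 1.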

Experiment [12] deals with Histamine H2 receptor (Cavia porcellus, UniProt P47747). Briefly: Compound was evaluated for its antagonist affinity towards Histamine H2 receptor of guinea pig. Conditions: read-out: pA2 (converted). Format: functional.
Experiment [13] has as its target T2, Histamine H1 receptor. Description: Effective concentration for agonism activity in Endothelium-Denuded guinea pig aortic segment. Format: functional, tissue-based, Aorta. In outline: as §2
For experiment [14], the target named is T2, Histamine H1 receptor. Description: Effective concentration for agonist activity in guinea pig ileum whole segment. Type of experiment: functional, tissue-based.
Experiment [15] has as its target Muscarinic acetylcholine receptor M3 (Cavia porcellus, UniProt Q8VH26). Briefly: Compound was evaluated for its antagonist affinity towards Muscarinic acetylcholine receptor M3 of guinea pig. Type of experiment: functional. Conditions: read-out: pA2 (converted). A digest of the protocol: as §4
Experiment [16] concerns the target T1, Histamine H1 receptor. Description: Compound was evaluated for mepyramine antagonism effects in rat aorta (relaxation) at a mepyramine concentration of 100 nM. Type of experiment: functional, tissue-based. Conditions: read-out: pA2 (converted).
The target of experiment [17] is 5-hydroxytryptamine receptor 2A (Rattus norvegicus, UniProt P14842). Description: Compound was evaluated for its antagonist affinity towards 5-hydroxytryptamine 2A receptor of rat. Format: functional. The note with it: read-out: pA2 (converted). A digest of the protocol: as §3
The target of experiment [18] is 5-hydroxytryptamine receptor 4 (Rattus norvegicus, UniProt Q62758). Briefly: Compound was evaluated for its antagonist affinity towards 5-hydroxytryptamine 4 receptor of rat. The note with it: read-out: pA2 (converted). Type of experiment: functional. In outline:
as §3

Experiment [19] has as its target 5-hydroxytryptamine receptor 1B (Cavia porcellus). Description: Compound was evaluated for its antagonist affinity towards 5-hydroxytryptamine 1B receptor of guinea pig. The note with it: read-out: pA2 (converted).

SMILES strings stand for the structures. Several values for one entry are separate records, joined by “and”; a condition that tells them apart may be missing. Identical values can stand only once.

T2 sequence (P31389 whole entry): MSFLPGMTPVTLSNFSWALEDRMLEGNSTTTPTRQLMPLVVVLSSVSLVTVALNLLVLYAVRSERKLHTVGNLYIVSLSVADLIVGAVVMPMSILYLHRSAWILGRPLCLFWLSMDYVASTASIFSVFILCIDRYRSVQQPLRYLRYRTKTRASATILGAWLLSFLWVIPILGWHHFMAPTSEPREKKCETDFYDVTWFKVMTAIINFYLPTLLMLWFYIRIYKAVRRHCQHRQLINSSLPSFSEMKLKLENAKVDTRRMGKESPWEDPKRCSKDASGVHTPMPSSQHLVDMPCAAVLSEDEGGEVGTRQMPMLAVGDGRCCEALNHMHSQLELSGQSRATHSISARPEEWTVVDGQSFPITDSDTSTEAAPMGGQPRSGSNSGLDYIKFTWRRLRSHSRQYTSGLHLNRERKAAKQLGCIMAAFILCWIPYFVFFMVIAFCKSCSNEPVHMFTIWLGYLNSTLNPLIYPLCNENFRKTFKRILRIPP
T1 sequence (P31390 whole entry): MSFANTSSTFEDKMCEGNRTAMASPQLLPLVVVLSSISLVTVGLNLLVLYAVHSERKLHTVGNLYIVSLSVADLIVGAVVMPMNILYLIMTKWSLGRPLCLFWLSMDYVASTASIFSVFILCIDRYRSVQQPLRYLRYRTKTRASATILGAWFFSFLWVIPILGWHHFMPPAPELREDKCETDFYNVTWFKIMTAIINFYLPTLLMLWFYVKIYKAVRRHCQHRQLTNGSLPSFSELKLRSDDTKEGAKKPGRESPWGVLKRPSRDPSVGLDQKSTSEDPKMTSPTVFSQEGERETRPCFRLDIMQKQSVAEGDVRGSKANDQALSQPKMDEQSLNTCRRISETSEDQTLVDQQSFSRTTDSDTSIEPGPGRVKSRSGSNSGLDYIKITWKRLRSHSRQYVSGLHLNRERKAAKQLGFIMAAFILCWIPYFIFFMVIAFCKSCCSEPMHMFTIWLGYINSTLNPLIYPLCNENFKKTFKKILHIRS
Chain of Histamine H1 receptor (Cavia porcellus) (P31389 whole entry): as the sequence (P31389 whole entry) above
Chain of 5-hydroxytryptamine receptor 2A (P14842 whole entry): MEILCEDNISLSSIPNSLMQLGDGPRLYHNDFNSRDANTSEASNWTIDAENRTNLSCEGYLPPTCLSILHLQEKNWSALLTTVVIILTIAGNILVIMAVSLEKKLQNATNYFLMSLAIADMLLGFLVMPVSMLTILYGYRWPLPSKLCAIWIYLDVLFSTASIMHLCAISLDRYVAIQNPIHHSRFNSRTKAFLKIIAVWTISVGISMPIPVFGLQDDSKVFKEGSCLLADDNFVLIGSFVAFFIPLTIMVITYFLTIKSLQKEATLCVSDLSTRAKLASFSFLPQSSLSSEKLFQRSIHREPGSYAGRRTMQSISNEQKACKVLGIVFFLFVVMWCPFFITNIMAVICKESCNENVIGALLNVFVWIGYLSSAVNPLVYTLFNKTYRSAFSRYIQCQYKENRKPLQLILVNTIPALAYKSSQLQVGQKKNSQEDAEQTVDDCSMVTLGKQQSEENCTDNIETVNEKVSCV
Chain of Histamine H2 receptor (P47747 whole entry): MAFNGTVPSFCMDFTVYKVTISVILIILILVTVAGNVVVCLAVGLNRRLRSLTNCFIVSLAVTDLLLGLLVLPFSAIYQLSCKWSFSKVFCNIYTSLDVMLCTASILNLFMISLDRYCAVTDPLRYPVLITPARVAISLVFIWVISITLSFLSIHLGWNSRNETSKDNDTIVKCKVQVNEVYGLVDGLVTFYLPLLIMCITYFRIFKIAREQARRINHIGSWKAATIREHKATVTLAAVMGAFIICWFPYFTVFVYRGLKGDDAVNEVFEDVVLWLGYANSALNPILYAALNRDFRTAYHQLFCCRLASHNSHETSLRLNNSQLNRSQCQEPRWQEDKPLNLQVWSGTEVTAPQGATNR
Chain of Muscarinic acetylcholine receptor M3 (Q8VH26 whole entry): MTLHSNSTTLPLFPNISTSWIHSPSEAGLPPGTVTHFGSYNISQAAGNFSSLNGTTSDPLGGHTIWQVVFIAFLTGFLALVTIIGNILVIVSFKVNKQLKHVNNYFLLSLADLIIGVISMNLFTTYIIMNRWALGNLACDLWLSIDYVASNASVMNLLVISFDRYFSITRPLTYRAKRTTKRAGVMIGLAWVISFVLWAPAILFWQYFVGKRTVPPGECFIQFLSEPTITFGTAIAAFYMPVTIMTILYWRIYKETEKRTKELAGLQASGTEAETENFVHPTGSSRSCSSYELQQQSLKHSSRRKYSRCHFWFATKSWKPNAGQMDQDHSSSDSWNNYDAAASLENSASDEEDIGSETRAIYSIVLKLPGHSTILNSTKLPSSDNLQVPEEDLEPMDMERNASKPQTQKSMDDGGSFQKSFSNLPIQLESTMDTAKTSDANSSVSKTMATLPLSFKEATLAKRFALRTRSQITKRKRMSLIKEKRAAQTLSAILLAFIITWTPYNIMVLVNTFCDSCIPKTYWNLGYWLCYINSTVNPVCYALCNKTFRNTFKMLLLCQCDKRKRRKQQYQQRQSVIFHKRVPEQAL
Chain of Beta-1 adrenergic receptor (B0FL73 whole entry): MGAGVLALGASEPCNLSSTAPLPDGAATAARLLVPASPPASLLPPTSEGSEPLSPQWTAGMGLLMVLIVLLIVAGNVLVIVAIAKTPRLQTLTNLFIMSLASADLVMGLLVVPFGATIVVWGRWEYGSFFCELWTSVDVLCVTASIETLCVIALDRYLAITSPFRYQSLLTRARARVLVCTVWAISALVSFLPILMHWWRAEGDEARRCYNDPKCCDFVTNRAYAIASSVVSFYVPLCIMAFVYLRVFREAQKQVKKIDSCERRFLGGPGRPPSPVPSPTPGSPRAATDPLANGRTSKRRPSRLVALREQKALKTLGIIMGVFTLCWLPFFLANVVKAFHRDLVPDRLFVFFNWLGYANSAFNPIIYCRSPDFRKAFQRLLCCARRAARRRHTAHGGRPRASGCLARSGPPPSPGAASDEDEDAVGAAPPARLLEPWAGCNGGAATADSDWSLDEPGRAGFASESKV
Chain of 5-hydroxytryptamine receptor 4 (Q62758 whole entry): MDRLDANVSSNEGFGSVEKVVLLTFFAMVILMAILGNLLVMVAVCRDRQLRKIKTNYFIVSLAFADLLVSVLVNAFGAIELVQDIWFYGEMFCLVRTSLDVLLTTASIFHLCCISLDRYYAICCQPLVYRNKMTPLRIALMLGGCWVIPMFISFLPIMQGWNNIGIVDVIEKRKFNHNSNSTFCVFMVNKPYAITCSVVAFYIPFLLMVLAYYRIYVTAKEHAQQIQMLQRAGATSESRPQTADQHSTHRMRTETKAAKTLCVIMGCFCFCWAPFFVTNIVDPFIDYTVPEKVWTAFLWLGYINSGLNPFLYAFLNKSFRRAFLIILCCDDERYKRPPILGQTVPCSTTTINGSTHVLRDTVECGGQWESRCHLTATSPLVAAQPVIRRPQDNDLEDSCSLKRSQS
Chain of Histamine H3 receptor (Q9JI35 whole entry): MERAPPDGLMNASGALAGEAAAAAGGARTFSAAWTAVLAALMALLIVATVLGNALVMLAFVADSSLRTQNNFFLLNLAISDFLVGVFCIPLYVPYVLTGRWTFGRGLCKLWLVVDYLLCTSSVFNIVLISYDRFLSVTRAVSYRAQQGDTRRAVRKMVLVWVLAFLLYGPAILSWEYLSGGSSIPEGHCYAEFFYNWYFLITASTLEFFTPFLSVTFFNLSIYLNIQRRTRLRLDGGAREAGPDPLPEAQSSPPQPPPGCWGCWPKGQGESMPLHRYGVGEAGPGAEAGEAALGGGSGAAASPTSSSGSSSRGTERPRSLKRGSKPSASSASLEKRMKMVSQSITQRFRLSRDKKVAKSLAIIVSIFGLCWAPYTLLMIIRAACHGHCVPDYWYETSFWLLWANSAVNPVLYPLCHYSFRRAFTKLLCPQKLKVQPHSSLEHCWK

For the compound `NCCc1c[nH]c(CCCCC(c2ccccc2)c2ccccc2)n1`, the Kb is 1.07 µM in [1], 1 µM in experiment [3] and 0.832 µM in experiment [4]. For the same compound, the Emax in experiment [2] and in experiment [5] was 0 throughout.
By EC50 is commonly meant the concentration at which the effect is half-maximal. Read a low EC50 as higher potency in that assay. As to `NCCc1cnc(CCC(c2ccccc2)c2ccccc2)[nH]1`, the Kb in experiment [6] is 3.55 µM; in experiment [7], 45.7 µM; in [9], over 1.58 µM; in experiment [10], 0.00158 µM and 0.000977 µM; in experiment [11], 0.000776 µM; in experiment [12], 34.7 µM. For the same compound, the Kb in experiment [15] is 2.82 µM; in experiment [16], 0.00912 µM; in experiment [17], 6.46 µM; in experiment [18], over 3.16 µM; in experiment [19], 14.1 µM. Moreover, the EC50 was 0.851 µM in [8]; 1.95 µM and 0.309 µM in experiment [13]; 0.182 µM in [14].
